# Data from ChEMBL document CHEMBL1158358, “Synthesis, antimicrobial and cytotoxic activities of some 5-arylidene-4-thioxo-thiazolidine-2-ones” (Eur J Med Chem, 2009).
# Key:
# Assay type in all cases: functional
# Staphylococcus aureus [1] = assay: Antimicrobial activity against Staphylococcus aureus UFPEDA 01 after 20 hrs by twofold serial dilution technique; settings: UFPEDA 01, 20 h
# In short: (§1)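 Twofold serial dilution MIC in agar plates against Gram-positive strains and multidrug-resistant clinical isolates. Inoculum applied was 10⁵ CFU/plate. Plates with culture medium plus DMSO served as negative control. MIC was read after incubation at 35 °C for 20 h.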
# Bacillus subtilis [2] = assay: Antimicrobial activity against Bacillus subtilis UFPEDA 16 after 20 hrs by twofold serial dilution technique; settings: UFPEDA 16, 20 h
# In short: (§2)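 MIC was determined by twofold serial dilution. Bacteria were tested in plates at 10⁵ CFU/plate and read after 20 h. C. albicans was tested in tubes at 10³ CFU/tube and read after 48 h. All incubations were at 35 °C. Medium plus DMSO served as the negative control.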
# Micrococcus luteus [3] = assay: Antimicrobial activity against Micrococcus luteus UFPEDA 06 after 20 hrs by twofold serial dilution technique; settings: UFPEDA 06, 20 h; in short: as §2
# Enterococcus faecalis [4] = assay: Antimicrobial activity against Enterococcus faecalis UFPEDA 138 after 20 hrs by twofold serial dilution technique; settings: UFPEDA 138, 20 h; in short: as §2
# [5] = system: Mycolicibacterium smegmatis; assay: Antimicrobial activity against Mycobacterium smegmatis UFPEDA 71 after 20 hrs by twofold serial dilution technique; settings: UFPEDA 71, 20 h; in short: as §2
# Candida albicans [6] = assay: Antimicrobial activity against Candida albicans UFPEDA 1007 after 48 hrs by twofold serial dilution technique; settings: UFPEDA 1007, 48 h; in short: as §2
# Staphylococcus aureus [7] = assay: Antimicrobial activity against multidrug-resistant Staphylococcus aureus H.C. 20981 isolate after 20 hrs by twofold serial dilution technique; settings: H.C. 20981, 20 h; in short: as §1
# Staphylococcus aureus [8] = assay: Antimicrobial activity against multidrug-resistant Staphylococcus aureus H.C. 21141 isolate after 20 hrs by twofold serial dilution technique; settings: H.C. 21141, 20 h; in short: as §1
# Staphylococcus aureus [9] = assay: Antimicrobial activity against multidrug-resistant Staphylococcus aureus H.C. 21036 isolate after 20 hrs by twofold serial dilution technique; settings: H.C. 21036, 20 h; in short: as §1
# Staphylococcus aureus [10] = assay: Antimicrobial activity against multidrug-resistant Staphylococcus aureus H.C. 20489 isolate after 20 hrs by twofold serial dilution technique; settings: H.C. 20489, 20 h; in short: as §1
# Staphylococcus aureus [11] = assay: Antimicrobial activity against multidrug-resistant Staphylococcus aureus H.C. 20794 isolate after 20 hrs by twofold serial dilution technique; settings: H.C. 20794, 20 h; in short: as §1
# Staphylococcus aureus [12] = assay: Antimicrobial activity against multidrug-resistant Staphylococcus aureus H.C. 20905 isolate after 20 hrs by twofold serial dilution technique; settings: H.C. 20905, 20 h; in short: as §1
# Enterococcus faecalis [13] = assay: Antimicrobial activity against multidrug-resistant Enterococcus faecalis H.C. 21752 isolate after 20 hrs by twofold serial dilution technique; settings: H.C. 21752, 20 h; in short: as §1
# Enterococcus faecalis [14] = assay: Antimicrobial activity against multidrug-resistant Enterococcus faecalis H.C. 21944 isolate after 20 hrs by twofold serial dilution technique; settings: H.C. 21944, 20 h; in short: as §1
# Enterococcus faecalis [15] = assay: Antimicrobial activity against multidrug-resistant Enterococcus faecalis H.C. 24708 isolate after 20 hrs by twofold serial dilution technique; settings: H.C. 24708, 20 h; in short: as §1
# Enterococcus faecalis [16] = assay: Antimicrobial activity against multidrug-resistant Enterococcus faecalis H.C. 24962 isolate after 20 hrs by twofold serial dilution technique; settings: H.C. 24962, 20 h; in short: as §1
# Staphylococcus [17] = assay: Antimicrobial activity against coagulase-negative Staphylococcus H.A.M. 278 isolate after 20 hrs by twofold serial dilution technique; settings: H.A.M. 278, 20 h; in short: as §2
# Staphylococcus [18] = assay: Antimicrobial activity against coagulase-negative Staphylococcus H.A.M. 338 isolate after 20 hrs by twofold serial dilution technique; settings: H.A.M. 338, 20 h; in short: as §2
# NCI-H292 [19] = assay: Cytotoxicity against human NCI-H292 cells at 10 ug/mL after 72 hrs by MTT assay; settings: NCI-H292, 72 h, read-out: GI
# In short: (§3)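 MTT antiproliferative assay. Cells were diluted to 10⁵ cells/mL in 96-well plates and preincubated for 24 h at 37 °C in humid 5% CO₂. Compounds or vincristine (reference) were then added. Formazan was dissolved and OD read at 540 nm, compared with medium-only control cells. Run in triplicate.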
# NCI-H292 [20] = assay: Cytotoxicity against human NCI-H292 cells at 5 ug/mL after 72 hrs by MTT assay; settings: NCI-H292, 72 h, read-out: GI; in short: as §3
# NCI-H292 [21] = assay: Cytotoxicity against human NCI-H292 cells at 2.5 ug/mL after 72 hrs by MTT assay; settings: NCI-H292, 72 h, read-out: GI; in short: as §3
# NCI-H292 [22] = assay: Cytotoxicity against human NCI-H292 cells at 1.25 ug/mL after 72 hrs by MTT assay; settings: NCI-H292, 72 h, read-out: GI; in short: as §3
# HEp-2 [23] = assay: Cytotoxicity against human Hep2 cells at 10 ug/mL after 72 hrs by MTT assay; settings: HEp-2, 72 h, read-out: GI; in short: as §3
# HEp-2 [24] = assay: Cytotoxicity against human Hep2 cells at 5 ug/mL after 72 hrs by MTT assay; settings: HEp-2, 72 h, read-out: GI; in short: as §3
# HEp-2 [25] = assay: Cytotoxicity against human Hep2 cells at 2.5 ug/mL after 72 hrs by MTT assay; settings: HEp-2, 72 h, read-out: GI; in short: as §3
# HEp-2 [26] = assay: Cytotoxicity against human Hep2 cells at 1.25 ug/mL after 72 hrs by MTT assay; settings: HEp-2, 72 h, read-out: GI; in short: as §3
# Serratia marcescens [27] = assay: Antimicrobial activity against Serratia marcescens UFPEDA 398 at 300 ug/disk after 24 hrs by disk diffusion method; settings: UFPEDA 398, 24 h, read-out: IZ
# In short: (§4)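 Preliminary screen by disk diffusion. Paper disks (6 mm) holding 300 µg of compound were placed on agar plates inoculated with a standardized microbial suspension. DMSO-only disks served as negative controls. A mean inhibition zone below 7 mm was scored as no sensitivity. Values are means, n = 3.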
# Escherichia coli [28] = assay: Antimicrobial activity against Escherichia coli UFPEDA 224 at 300 ug/disk after 24 hrs by disk diffusion method; settings: UFPEDA 224, 24 h, read-out: IZ; in short: as §4
# Staphylococcus aureus [29] = assay: Antimicrobial activity against Staphylococcus aureus UFPEDA 01 at 300 ug/disk after 24 hrs by disk diffusion method; settings: UFPEDA 01, 24 h, read-out: IZ; in short: as §4
# Bacillus subtilis [30] = assay: Antimicrobial activity against Bacillus subtilis UFPEDA 16 at 300 ug/disk after 24 hrs by disk diffusion method; settings: UFPEDA 16, 24 h, read-out: IZ; in short: as §4
# Micrococcus luteus [31] = assay: Antimicrobial activity against Micrococcus luteus UFPEDA 06 at 300 ug/disk after 24 hrs by disk diffusion method; settings: UFPEDA 06, 24 h, read-out: IZ; in short: as §4
# Enterococcus faecalis [32] = assay: Antimicrobial activity against Enterococcus faecalis UFPEDA 138 at 300 ug/disk after 24 hrs by disk diffusion method; settings: UFPEDA 138, 24 h, read-out: IZ; in short: as §4
# Pseudomonas aeruginosa [33] = assay: Antimicrobial activity against Pseudomonas aeruginosa UFPEDA 39 at 300 ug/disk after 24 hrs by disk diffusion method; settings: UFPEDA 39, 24 h, read-out: IZ; in short: as §4
# [34] = system: Mycolicibacterium smegmatis; assay: Antimicrobial activity against Mycobacterium smegmatis UFPEDA 71 at 300 ug/disk after 24 hrs by disk diffusion method; settings: UFPEDA 71, 24 h, read-out: IZ; in short: as §4
# Candida albicans [35] = assay: Antimicrobial activity against Candida albicans UFPEDA 1007 at 300 ug/disk after 48 hrs by disk diffusion method; settings: UFPEDA 1007, 48 h, read-out: IZ; in short: as §4
# Pseudomonas aeruginosa [36] = assay: Antimicrobial activity against Pseudomonas aeruginosa UFPEDA 39 at 30 ug/disk after 24 hrs by disk diffusion method; settings: UFPEDA 39, 24 h, read-out: IZ
# Escherichia coli [37] = assay: Antimicrobial activity against Escherichia coli UFPEDA 224 at 30 ug/disk after 24 hrs by disk diffusion method; settings: UFPEDA 224, 24 h, read-out: IZ
# Serratia marcescens [38] = assay: Antimicrobial activity against Serratia marcescens UFPEDA 398 at 30 ug/disk after 24 hrs by disk diffusion method; settings: UFPEDA 398, 24 h, read-out: IZ
# [39] = system: Mycolicibacterium smegmatis; assay: Antimicrobial activity against Mycobacterium smegmatis UFPEDA 71 at 30 ug/disk after 24 hrs by disk diffusion method; settings: UFPEDA 71, 24 h, read-out: IZ
Compound,MIC (Staphylococcus aureus [1]) [µg/mL],MIC (Bacillus subtilis [2]) [µg/mL],MIC (Micrococcus luteus [3]) [µg/mL],MIC (Enterococcus faecalis [4]) [µg/mL],MIC [5] [µg/mL],MIC (Candida albicans [6]) [µg/mL],MIC (Staphylococcus aureus [7]) [µg/mL],MIC (Staphylococcus aureus [8]) [µg/mL],MIC (Staphylococcus aureus [9]) [µg/mL],MIC (Staphylococcus aureus [10]) [µg/mL],MIC (Staphylococcus aureus [11]) [µg/mL],MIC (Staphylococcus aureus [12]) [µg/mL],MIC (Enterococcus faecalis [13]) [µg/mL],MIC (Enterococcus faecalis [14]) [µg/mL],MIC (Enterococcus faecalis [15]) [µg/mL],MIC (Enterococcus faecalis [16]) [µg/mL],MIC (Staphylococcus [17]) [µg/mL],MIC (Staphylococcus [18]) [µg/mL],inhibition of growth at 10 µg/mL (NCI-H292 [19]) [%],inhibition of growth at 5 µg/mL (NCI-H292 [20]) [%],other results
O=C1NC(=S)/C(=C/c2ccc(Cl)cc2Cl)S1,2,2,8,16,4,32,2,4,8,2,2,2,4,4,8,8,4,2,38.4,29.3,inhibition of growth at 2.5 µg/mL (NCI-H292 [21]): 14.7%; inhibition of growth at 1.25 µg/mL (NCI-H292 [22]): 12.1%; inhibition of growth at 10 µg/mL (HEp-2 [23]): 24.8%; inhibition of growth at 5 µg/mL (HEp-2 [24]): 20%; inhibition of growth at 2.5 µg/mL (HEp-2 [25]): 15.3%; inhibition of growth at 1.25 µg/mL (HEp-2 [26]): 6.83%; zone of inhibition at 300 µg/disc (Serratia marcescens [27]): < 7 mm; zone of inhibition at 300 µg/disc (Escherichia coli [28]): < 7 mm; zone of inhibition at 300 µg/disc (Staphylococcus aureus [29]): 23 mm; zone of inhibition at 300 µg/disc (Bacillus subtilis [30]): 24 mm; zone of inhibition at 300 µg/disc (Micrococcus luteus [31]): 24 mm; zone of inhibition at 300 µg/disc (Enterococcus faecalis [32]): 18 mm; zone of inhibition at 300 µg/disc (Pseudomonas aeruginosa [33]): < 7 mm; zone of inhibition at 300 µg/disc [34]: 19 mm; zone of inhibition at 300 µg/disc (Candida albicans [35]): 15 mm
O=C1NC(=S)/C(=C/c2cccc(Br)c2)S1,4,8,8,16,16,64,16,32,16,8,8,16,8,16,8,16,64,64,42.4,22,inhibition of growth at 2.5 µg/mL (NCI-H292 [21]): 11.1%; inhibition of growth at 1.25 µg/mL (NCI-H292 [22]): 4.67%; inhibition of growth at 10 µg/mL (HEp-2 [23]): 23.6%; inhibition of growth at 5 µg/mL (HEp-2 [24]): -1.04%; inhibition of growth at 2.5 µg/mL (HEp-2 [25]): -1.82%; inhibition of growth at 1.25 µg/mL (HEp-2 [26]): -5.3%; zone of inhibition at 300 µg/disc (Serratia marcescens [27]): < 7 mm; zone of inhibition at 300 µg/disc (Escherichia coli [28]): < 7 mm; zone of inhibition at 300 µg/disc (Staphylococcus aureus [29]): 28 mm; zone of inhibition at 300 µg/disc (Bacillus subtilis [30]): 26 mm; zone of inhibition at 300 µg/disc (Micrococcus luteus [31]): 29 mm; zone of inhibition at 300 µg/disc (Enterococcus faecalis [32]): 25 mm; zone of inhibition at 300 µg/disc (Pseudomonas aeruginosa [33]): < 7 mm; zone of inhibition at 300 µg/disc [34]: 25 mm; zone of inhibition at 300 µg/disc (Candida albicans [35]): 14 mm
NC[C@H]1O[C@H](O[C@H]2[C@H](O)[C@@H](O[C@H]3O[C@H](CO)[C@@H](O)[C@H](N)[C@H]3O)[C@H](N)C[C@@H]2N)[C@H](O)[C@@H](O)[C@@H]1O [KANAMYCIN],–,–,–,–,–,–,–,–,–,–,–,–,–,–,–,–,–,–,–,–,zone of inhibition at 30 µg/disc (Pseudomonas aeruginosa [36]): 20 mm; zone of inhibition at 30 µg/disc (Escherichia coli [37]): 15 mm; zone of inhibition at 30 µg/disc (Serratia marcescens [38]): 45 mm; zone of inhibition at 30 µg/disc [39]: 40 mm
